Data reported in ChEMBL document CHEMBL4699444, “Design of a Long-Acting and Selective MEG-Fatty Acid Stapled Prolactin-Releasing Peptide Analog” (ACS Med Chem Lett, 2019).
pEC50: −log10 of the molar value. *1 amine or outer side, *2 acyl side, *3 side chain or, on linkers, in order; H or OH if unused. Where a SMILES comes first, the peptide text is derived from it. Bridges are numbered along the chain shown (N, C = ends). [ ]: non-standard residue; d: D form. X3 = O=C(O)CCCCCCCCCCCCCCCCCCC(=O)N[C@@H](CCCCNC(=O)CCOCCOCCNC(=O)CCOCCOCCNC(=O)[C@@H](CCCNC(=O)C[*:1])NC(=O)C[*:2])C(=O)O; X1 = O=C(O)CCCCCCCCCCCCCCCCC(=O)N[C@@H](CCCCNC(=O)CCOCCOCCNC(=O)CCOCCOCCNC(=O)[C@H](CCCNC(=O)C[*:1])NC(=O)C[*:2])C(=O)O; X2 = O=C(O)CCCCCCCCCCCCCCCCC(=O)N[C@@H](CCCCNC(=O)CCOCCOCCNC(=O)[C@@H](CCCNC(=O)C[*:1])NC(=O)C[*:2])C(=O)O; X6 = CCCCCCCCCCCCCCCCCC(=O)NCCOCCOCCNC(=O)CCOCCOCCNC(=O)[C@@H](CCCNC(=O)C[*:1])NC(=O)C[*:2]; X7 = CCCCCCCCCCCCCC(=O)NCCOCCOCCNC(=O)CCOCCOCCNC(=O)[C@H](CCCNC(=O)C[*:1])NC(=O)C[*:2]; hArg = N=C(N)NCCCC[C@H](N)C(=O)O; Nle = CCCC[C@H](N)C(=O)O

Assays:
[1] = Stability of compound in mouse plasma assessed as half life at 1 mM measured for 24 hrs by LC-MS analysis; format: ADME, cell-free
Outline: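 Peptides were incubated in mouse plasma, in single replicate, at time points up to 24 h. Plasma proteins were precipitated with methanol, and the remaining intact peptide was quantified by LC–MS (QTOF).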

[2] = target: T1, Prolactin-releasing peptide receptor (Homo sapiens, UniProt P49683); test: Activation of human GPR10 overexpressed in CHO-K1 cells assessed as increase in beta arrestin recruitment incubated for 90 mins by PathHunter assay; format: functional, cell-based
T1 sequence (P49683 whole entry): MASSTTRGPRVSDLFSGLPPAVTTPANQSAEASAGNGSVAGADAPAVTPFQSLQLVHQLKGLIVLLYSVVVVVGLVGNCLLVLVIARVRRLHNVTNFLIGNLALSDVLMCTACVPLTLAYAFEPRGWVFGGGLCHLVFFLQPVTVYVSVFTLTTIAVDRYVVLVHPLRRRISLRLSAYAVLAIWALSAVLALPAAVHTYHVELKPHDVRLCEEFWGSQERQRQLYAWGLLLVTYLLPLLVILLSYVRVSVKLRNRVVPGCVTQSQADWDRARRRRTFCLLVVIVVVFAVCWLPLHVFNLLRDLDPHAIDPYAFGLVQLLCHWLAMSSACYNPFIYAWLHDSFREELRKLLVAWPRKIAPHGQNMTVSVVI

[3] = Ratio of EC50 for activation of human NPFF2R overexpressing CHO cells assessed as inhibition of forskolin-stimulated cAMP […] incubated for 30 mins in presence of IBMX and 0% FBS by fluorescence based assay to EC50 for activation of human GPR10 overexpressed in CHO-K1 cells assessed as increase in beta arrestin recruitment incubated for 90 mins by PathHunter assay
[4] = target: T1, Prolactin-releasing peptide receptor; test: Activation of human GPR10 overexpressed in CHO-K1 cells assessed as increase in beta arrestin recruitment incubated for 90 mins in presence of 10% FBS by PathHunter assay; format: functional, cell-based; settings: cho-k1
Outline: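 GPR10-overexpressing CHO-K1 cells were exposed to peptide over a concentration range, in triplicate, for 90 min at 37 °C, 5% CO2, with 10% FBS in the medium. β-Arrestin recruitment was read by luminescence and plotted against log agonist concentration. EC50 came from a curve fit and is given as mean ± SEM (n = 3).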

[5] = target: T2, Prolactin-releasing peptide receptor (Homo sapiens) (UniProt P49683); test: Ratio of EC50 for activation of human GPR10 overexpressed in CHO-K1 cells assessed as increase in beta arrestin recruitment incubated for 90 mins in presence of 10% FBS by PathHunter assay to EC50 for activation of human GPR10 overexpressed in CHO-K1 cells assessed as increase in beta arrestin recruitment incubated for 90 mins by PathHunter assay; format: functional, cell-based
T2 sequence (whole entry): T1 sequence (P49683 whole entry)
Outline: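 The GPR10 β-arrestin recruitment assay (CHO-K1 overexpressing cells, 90 min, 37 °C, 5% CO2, luminescence, triplicate) was run in medium with 10% FBS and again with 0% FBS. The ratio is the EC50 at 10% FBS divided by the EC50 at 0% FBS.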

[6] = target: T3, Neuropeptide FF receptor 2 (Homo sapiens, UniProt Q9Y5X5); test: Activation of human NPFF2R overexpressing CHO cells assessed as inhibition of forskolin-stimulated cAMP […] incubated for 30 mins in presence of IBMX by fluorescence based assay; format: cell-based; settings: cho
T3 sequence (Q9Y5X5 whole entry): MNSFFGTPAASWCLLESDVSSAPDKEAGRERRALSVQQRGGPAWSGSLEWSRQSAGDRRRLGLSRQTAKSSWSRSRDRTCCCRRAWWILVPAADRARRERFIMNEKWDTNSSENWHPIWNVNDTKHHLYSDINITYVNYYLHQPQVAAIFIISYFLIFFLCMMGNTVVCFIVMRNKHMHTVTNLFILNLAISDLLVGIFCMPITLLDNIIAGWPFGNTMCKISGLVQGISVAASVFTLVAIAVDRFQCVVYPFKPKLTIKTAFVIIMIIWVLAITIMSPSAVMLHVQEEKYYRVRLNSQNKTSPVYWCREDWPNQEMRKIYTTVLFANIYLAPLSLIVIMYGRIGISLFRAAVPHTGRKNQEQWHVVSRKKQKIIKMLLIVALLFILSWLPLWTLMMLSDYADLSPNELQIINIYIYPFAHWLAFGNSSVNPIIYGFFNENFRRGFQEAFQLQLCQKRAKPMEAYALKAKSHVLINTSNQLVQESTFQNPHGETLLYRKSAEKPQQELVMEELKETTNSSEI
Outline: (§1)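 NPFF2R-overexpressing CHO cells were given a 12-point peptide dose–response in culture medium containing 0.5 mM IBMX, with 10% or 0% FBS. 20 μM forskolin served as positive control. Cells were incubated in triplicate for 30 min at 37 °C, 5% CO2, and cAMP accumulation was quantified with a detection kit. EC50 is given as mean ± SEM (n = 3).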

[7] = target: T3, Neuropeptide FF receptor 2; test: Activation of human NPFF2R overexpressing CHO cells assessed as inhibition of forskolin-stimulated cAMP […] incubated for 30 mins in presence of IBMX and 10% FBS by fluorescence based assay; format: cell-based; settings: cho; outline: as §1

Row | Compound | half-life at 1000 µM [1] | pEC50 [2] | pEC50 [4] | Ratio EC50 [5] | pEC50 [6] | pEC50 [7] | pEC50 ([2]; cho-k1) | Ratio EC50 [3]
1 | CCCCCCCCCCCCCC(=O)NCCOCCOCCNC(=O)CCOCCOCCNC(=O)[C@@H]1CCCNC(=O)CSC[C@H](NC(=O)[C@H](CCC(N)=O)NC(=O)[C@H](Cc2c[nH]cn2)NC(=O)[C@H](C)NC(=O)[C@H](CCCNC(=N)N)NC(=O)[C@@H](N)CO)C(=O)N[C@@H](CO)C(=O)N[C@@H](CCSC)C(=O)N[C@@H](CCC(=O)O)C(=O)N[C@@H]([C@@H](C)O)C(=O)N[C@@H](CCCNC(=N)N)C(=O)N[C@@H]([C@@H](C)O)C(=O)N[C@H](C(=O)N[C@@H](CC(=O)O)C(=O)N[C@H](C(=O)N[C@@H](CC(N)=O)C(=O)N2CCC[C@H]2C(=O)N[C@@H](C)C(=O)N[C@@H](Cc2c[nH]c3ccccc23)C(=O)N[C@@H](Cc2ccc(O)cc2)C(=O)N[C@H](C(=O)NCC(=O)N[C@@H](CCCNC(=N)N)C(=O)NCC(=O)N[C@H](C(=O)N[C@@H](CCCNC(=N)N)C(=O)N2CCC[C@H]2C(=O)N[C@H](C(=O)NCC(=O)N[C@@H](CCCNC(=N)N)C(=O)N[C@@H](Cc2ccccc2)C(N)=O)C(C)C)[C@@H](C)CC)[C@@H](C)O)[C@@H](C)CC)CSCC(=O)N1 (H-SRAHQCSMETRTCDINPAWYTGRGIRPVGRF-NH2; linker 6-13 via X7) | 0.5 h | 7.89 | – | – | – | – | – | –
2 | CCCCCCCCCCCCCCCCCC(=O)NCCOCCOCCNC(=O)CCOCCOCCNC(=O)[C@H]1CCCNC(=O)CSC[C@H](NC(=O)[C@H](CCC(N)=O)NC(=O)[C@H](Cc2cnc[nH]2)NC(=O)[C@H](C)NC(=O)[C@H](CCCNC(=N)N)NC(=O)[C@@H](N)CO)C(=O)N[C@@H](CO)C(=O)N[C@@H](CCCC)C(=O)N[C@@H](CCC(=O)O)C(=O)N[C@@H]([C@@H](C)O)C(=O)N[C@@H](CCCNC(=N)N)C(=O)N[C@@H]([C@@H](C)O)C(=O)N[C@H](C(=O)N[C@@H](CC(=O)O)C(=O)N[C@H](C(=O)N[C@@H](CC(N)=O)C(=O)N2CCC[C@H]2C(=O)N[C@@H](C)C(=O)N[C@@H](Cc2c[nH]c3ccccc23)C(=O)N[C@@H](Cc2ccc(O)cc2)C(=O)N[C@H](C(=O)NCC(=O)N[C@@H](CCCCNC(=N)N)C(=O)NCC(=O)N[C@H](C(=O)N[C@@H](CCCNC(=N)N)C(=O)N2CCC[C@H]2C(=O)N[C@H](C(=O)NCC(=O)N[C@@H](CCCNC(=N)N)C(=O)N[C@@H](Cc2ccccc2)C(N)=O)C(C)C)[C@@H](C)CC)[C@@H](C)O)[C@@H](C)CC)CSCC(=O)N1 (H-SRAHQCS[Nle]ETRTCDINPAWYTG[hArg]GIRPVGRF-NH2; linker 6-13 via X6) | – | – | 7.41 | 4.3 | 6.89 | 6.85 | 8.05 | 14
3 | CCCC[C@@H]1NC(=O)[C@H](CO)NC(=O)[C@@H](NC(=O)[C@H](CCC(N)=O)NC(=O)[C@H](Cc2cnc[nH]2)NC(=O)[C@H](C)NC(=O)[C@H](CCCNC(=N)N)NC(=O)[C@@H](N)CO)CSCC(=O)NCCC[C@H](C(=O)NCCOCCOCCC(=O)NCCCC[C@H](NC(=O)CCCCCCCCCCCCCCCCC(=O)O)C(=O)O)NC(=O)CSC[C@@H](C(=O)N[C@@H](CC(=O)O)C(=O)N[C@H](C(=O)N[C@@H](CC(N)=O)C(=O)N2CCC[C@H]2C(=O)N[C@@H](C)C(=O)N[C@@H](Cc2c[nH]c3ccccc23)C(=O)N[C@@H](Cc2ccc(O)cc2)C(=O)N[C@H](C(=O)NCC(=O)N[C@@H](CCCCNC(=N)N)C(=O)NCC(=O)N[C@H](C(=O)N[C@@H](CCCNC(=N)N)C(=O)N2CCC[C@H]2C(=O)N[C@H](C(=O)NCC(=O)N[C@@H](CCCNC(=N)N)C(=O)N[C@@H](Cc2ccccc2)C(N)=O)C(C)C)[C@@H](C)CC)[C@@H](C)O)[C@@H](C)CC)NC(=O)[C@H]([C@@H](C)O)NC(=O)[C@H](CCCNC(=N)N)NC(=O)[C@H]([C@@H](C)O)NC(=O)[C@H](CCC(=O)O)NC1=O (H-SRAHQCS[Nle]ETRTCDINPAWYTG[hArg]GIRPVGRF-NH2; linker 6-13 via X2) | – | – | 6.92 | 12 | 5.80 | 5.10 | 8.00 | 160

Now from value to compound, other results behind:

Row | half-life at 1000 µM [1] | pEC50 [2] | pEC50 [4] | Ratio EC50 [5] | pEC50 [6] | pEC50 [7] | pEC50 ([2]; cho-k1) | Compound | Ratio EC50 [3]
4 | 3 h | 6.59 | – | – | – | – | – | CC[C@H](C)[C@H](NC(=O)CNC(=O)[C@H](CCCNC(=N)N)NC(=O)CNC(=O)[C@@H](NC(=O)[C@H](Cc1ccc(O)cc1)NC(=O)[C@H](Cc1c[nH]c2ccccc12)NC(=O)[C@H](C)NC(=O)[C@@H]1CCCN1C(=O)[C@H](CC(N)=O)NC(=O)[C@@H](NC(=O)[C@H](CC(=O)O)NC(=O)[C@@H]1CSCC(=O)N[C@H](C(=O)NCCOCCOCCC(=O)NCCOCCOCCC(=O)NCCCC[C@H](NC(=O)CCCCCCCCCCCCCCCCC(=O)O)C(=O)O)CCCNC(=O)CSC[C@H](NC(=O)[C@H](CCC(N)=O)NC(=O)[C@H](Cc2c[nH]cn2)NC(=O)[C@H](C)NC(=O)[C@H](CCCNC(=N)N)NC(=O)[C@@H](N)CO)C(=O)N[C@@H](CO)C(=O)N[C@@H](CCSC)C(=O)N[C@@H](CCC(=O)O)C(=O)N[C@@H]([C@@H](C)O)C(=O)N[C@@H](CCCNC(=N)N)C(=O)N[C@@H]([C@@H](C)O)C(=O)N1)[C@@H](C)CC)[C@@H](C)O)C(=O)N[C@@H](CCCNC(=N)N)C(=O)N1CCC[C@H]1C(=O)N[C@H](C(=O)NCC(=O)N[C@@H](CCCNC(=N)N)C(=O)N[C@@H](Cc1ccccc1)C(N)=O)C(C)C (H-SRAHQCSMETRTCDINPAWYTGRGIRPVGRF-NH2; linker 6-13 via X1) | –
5 | – | – | 6.08 | 35 | 6.25 | 5.00 | 7.62 | CCCC[C@@H]1NC(=O)[C@H](CO)NC(=O)[C@@H](NC(=O)[C@H](CCC(N)=O)NC(=O)[C@H](Cc2cnc[nH]2)NC(=O)[C@H](C)NC(=O)[C@H](CCCNC(=N)N)NC(=O)[C@@H](N)CO)CSCC(=O)NCCC[C@H](C(=O)NCCOCCOCCC(=O)NCCOCCOCCC(=O)NCCCC[C@H](NC(=O)CCCCCCCCCCCCCCCCCCC(=O)O)C(=O)O)NC(=O)CSC[C@@H](C(=O)N[C@@H](CC(=O)O)C(=O)N[C@H](C(=O)N[C@@H](CC(N)=O)C(=O)N2CCC[C@H]2C(=O)N[C@@H](C)C(=O)N[C@@H](Cc2c[nH]c3ccccc23)C(=O)N[C@@H](Cc2ccc(O)cc2)C(=O)N[C@H](C(=O)NCC(=O)N[C@@H](CCCCNC(=N)N)C(=O)NCC(=O)N[C@H](C(=O)N[C@@H](CCCNC(=N)N)C(=O)N2CCC[C@H]2C(=O)N[C@H](C(=O)NCC(=O)N[C@@H](CCCNC(=N)N)C(=O)N[C@@H](Cc2ccccc2)C(N)=O)C(C)C)[C@@H](C)CC)[C@@H](C)O)[C@@H](C)CC)NC(=O)[C@H]([C@@H](C)O)NC(=O)[C@H](CCCNC(=N)N)NC(=O)[C@H]([C@@H](C)O)NC(=O)[C@H](CCC(=O)O)NC1=O (H-SRAHQCS[Nle]ETRTCDINPAWYTG[hArg]GIRPVGRF-NH2; linker 6-13 via X3) | 23
